A short description of assay [1]: In vitro inhibition of rabbit muscle GAPDH. On the set-up: species or system Oryctolagus cuniculus. The procedure, abridged: (§1)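 Spectrophotometric assay at 23 °C in 0.10 M triethanolamine/HCl, pH 7.5. Enzyme starts the reaction and inhibitors are in 5% DMSO-d₆. Initial rates over 0–2 min are compared with control. IC50 comes from ≥5 concentrations, or is extrapolated from ≥3 concentrations when above 50 µM.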

The test system of the next assay is Trypanosoma cruzi. The assay is described as follows: Effective concentration required to inhibit the growth of mammalian stage of Trypanosoma cruzi grown in murine 3T3 fibroblasts. In kind it is functional. The following applies: read-out: ED50 (the source's name). The procedure, abridged: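 Tulahuen strain stably carrying E. coli lacZ. Mammalian stages are cocultured with mouse 3T3 fibroblasts in RPMI 1640 with 10% FBS at 37 °C, 5% CO₂. Intracellular growth is followed by a colorimetric β-galactosidase read-out. Assays were run twice.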

The next assay has as its system NIH3T3. The experiment in a line: Effective concentration required to inhibit the growth of murine 3T3 fibroblasts. Format: functional. The note with it: Mus musculus, read-out: ED50 (the source's name).
Assay [2] is described as follows: Inhibitory activity against Leishmania mexicana GAPDH; Inactive at 50 uM.
The nature of assay [3]: In vitro inhibition of Trypanosoma cruzi GAPDH. An outline of the steps: as §1
A short description of assay [4]: In vitro inhibition of Trypanosoma brucei GAPDH. The procedure, abridged: as §1
For assay [5], the target named is Glyceraldehyde-3-phosphate dehydrogenase, glycosomal (Leishmania mexicana, UniProt Q27890). The assay is described as follows: Inhibitory activity against Leishmania mexicana GAPDH. An outline of the steps:
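Spectrophotometric GAPDH assay at 23 °C in 0.10 M triethanolamine/HCl pH 7.5, read as NADH formation at 340 nm. Final: 5.0 mM MgSO4, 1.0 mM EDTA, 12.8 mM KH2PO4, 1.0 mM DTT, 1.0 mM NaN3, 0.45 mM NAD+, 1.87 mM fresh glyceraldehyde-3-phosphate, 5% DMSO-d6. Started with enzyme. Initial rates 0–2 min as % of control. IC50 from ≥5 concentrations (≤50 µM) or extrapolated from ≥3.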

Assay [6] has as its system Trypanosoma brucei. The assay is described as follows: (§2) Effective concentration required to block the growth of bloodstream Trypanosoma brucei. The following applies: read-out: ED50 (the source's name). Format: functional. An outline of the steps:
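Bloodstream-form strain 427 trypomastigotes are grown in HMI-9 with 10% FBS at 37 °C, 5% CO₂. Triplicate wells are seeded at 5 × 10³ parasites per well with serially diluted drug. Growth is read with Alamar Blue at 48 h. Assays were run twice.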

Assay [7] has as its system Trypanosoma brucei. The assay is described as §2. In kind it is functional. The following applies: read-out: ED50 (the source's name). The procedure, abridged:
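Bloodstream-form strain 427 trypomastigotes grown in HMI-9 with 10% fetal bovine serum, penicillin and streptomycin at 37 °C, 5% CO2. Inoculum 5 × 10³ parasites per well, drug given in serial dilutions, triplicate wells. Growth read at 48 h with Alamar Blue, checked against hemacytometer counts. Assay run twice.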
This is another data set of the same source.

Some results are limits rather than exact numbers.

Sequence of Glyceraldehyde-3-phosphate dehydrogenase, glycosomal (Q27890 whole entry, looked up): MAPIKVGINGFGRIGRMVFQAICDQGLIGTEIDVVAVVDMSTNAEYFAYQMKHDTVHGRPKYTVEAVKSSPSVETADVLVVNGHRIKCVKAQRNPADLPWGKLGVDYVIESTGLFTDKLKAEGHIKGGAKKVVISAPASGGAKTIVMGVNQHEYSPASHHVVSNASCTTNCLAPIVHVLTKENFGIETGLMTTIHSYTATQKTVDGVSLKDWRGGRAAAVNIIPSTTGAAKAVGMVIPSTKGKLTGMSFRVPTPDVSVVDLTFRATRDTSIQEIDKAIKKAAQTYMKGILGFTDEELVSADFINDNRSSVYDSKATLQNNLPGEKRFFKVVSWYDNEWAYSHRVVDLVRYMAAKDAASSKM

For the molecule `O=C(Cn1ccnc1[N+](=O)[O-])NCc1ccccc1` [BENZNIDAZOLE], the IC50 (in general, the concentration needed to halve the response being measured) in assay [1] is above 50 µM. Moreover, the EC50 was 0.5 µM in the assay on Trypanosoma cruzi and above 50 µM with NIH3T3.

Turning to `O=C(N[C@@H]1[C@H](O)[C@@H](CO)O[C@H]1n1cnc2c(NCc3cccc4ccccc34)ncnc21)c1ccccc1O`, the concentration for half-maximal inhibition (IC50) result in [2] is “Not Active”.

Regarding `COc1ccc(C(=O)N[C@@H]2[C@H](O)[C@@H](CO)O[C@H]2n2cnc3c(NCc4cccc5ccccc45)ncnc32)cc1OC`, the 50% inhibitory concentration (IC50) in assay [1] was above 50 µM; in assay [3] it was 7 µM; in assay [4], 47 µM; in assay [5], 4 µM. Also, the EC50 in the assay with Trypanosoma cruzi was 22 µM; with NIH3T3, above 55 µM; in the assay with Trypanosoma brucei [6], 36 µM.

With `COc1cc(OC)cc(C(=O)N[C@@H]2[C@H](O)[C@@H](CO)O[C@H]2n2cnc3c(NCc4cc(O)cc5ccccc45)ncnc32)c1`, the IC50 is above 50 µM in assay [1], 10 µM in assay [3], 8 µM in assay [4] and 2 µM in [5]. Moreover, the EC50 with Trypanosoma cruzi was above 50 µM; in the assay on NIH3T3, above 50 µM; with Trypanosoma brucei [6], 38 µM.

Regarding `COc1cccc(C(=O)N[C@@H]2[C@H](O)[C@@H](CO)O[C@H]2n2cnc3c(NCc4cc(O)cc5ccccc45)ncnc32)c1`, the IC50 was above 50 µM in [1], 12 µM in assay [3], 25 µM in assay [4] and 6 µM in assay [5]. Moreover, the EC50 was above 50 µM in the assay on Trypanosoma cruzi, above 50 µM in the assay on NIH3T3 and 35 µM with Trypanosoma brucei [6].

`CC(=O)Oc1cc(OC(C)=O)cc(C(=O)N[C@@H]2[C@H](O)[C@@H](CO)O[C@H]2n2cnc3c(NCc4cccc5ccccc45)ncnc32)c1`: the half-maximal inhibitory concentration (IC50) in assay [1] is above 50 µM; in assay [3], 12 µM; in assay [4], 14 µM; in [5] it was 10 µM. Further, the EC50 in the assay on Trypanosoma cruzi, with NIH3T3 and with Trypanosoma brucei [6] was above 50 µM each time.

Turning to `O=C(CC1CCCCC1)NC[C@H]1OC(n2cnc3c(NCc4cccc5ccccc45)ncnc32)[C@H](O)[C@@H]1O` (some centres not stated), the IC50 result in [2] is “Not Active”.

As for `COc1ccccc1C(=O)N[C@@H]1[C@H](O)[C@@H](CO)O[C@H]1n1cnc2c(NCc3cccc4ccccc34)ncnc21`, the IC50 result in assay [2] is “Not Active”.

For the molecule `O=C(N[C@@H]1[C@H](O)[C@@H](CO)O[C@H]1n1cnc2c(NCc3cccc4ccccc34)ncnc21)c1ccccc1Cl`, the half-inhibitory concentration (IC50) result in assay [2] is “Not Active”.

With `COc1cccc(C(=O)N[C@@H]2[C@H](O)[C@@H](CO)O[C@H]2n2cnc3c(NCc4cccc5ccccc45)ncnc32)c1OC(C)=O`, in assay [2], the IC50 result is “Not Active”.

Take `COc1cc(OC)cc(C(=O)N[C@@H]2[C@H](O)[C@@H](CO)O[C@H]2n2cnc3c(NCc4cc(OC)cc5ccccc45)ncnc32)c1`: the IC50 in [1] is above 50 µM; in [3], 7 µM; in assay [4], 5 µM; in [5], 2 µM. For the same molecule, the EC50 is 35 µM in the assay on Trypanosoma cruzi, above 50 µM in the assay on NIH3T3 and 35 µM with Trypanosoma brucei [6].

`O=C(N[C@@H]1[C@H](O)[C@@H](CO)O[C@H]1n1cnc2c(NCc3cc(O)cc4ccccc34)ncnc21)c1cccc(Cl)c1`: the IC50 in assay [1] is above 50 µM; in [3], 12 µM; in [4] it was 25 µM; in [5], 4 µM. Moreover, the EC50 in the assay on Trypanosoma cruzi was 30 µM; in the assay with NIH3T3, above 50 µM; in the assay with Trypanosoma brucei [6] it was 16 µM.

On to `COc1cc(CNc2ncnc3c2ncn3[C@@H]2O[C@H](CO)[C@@H](O)[C@H]2NC(=O)c2cc(Cl)cc(Cl)c2)c2ccccc2c1`, for which the half-inhibitory concentration (IC50) in [1] is above 50 µM; in assay [3], 40 µM; in assay [4], 45 µM; in assay [5] it was 25 µM. Also, the EC50 was determined as 16 µM in the assay with Trypanosoma cruzi, 32 µM in the assay on NIH3T3 and 16 µM with Trypanosoma brucei [6].

For the molecule `COc1cccc(C(=O)N[C@@H]2[C@H](O)[C@@H](CO)O[C@H]2n2cnc3c(NCc4ccc(OC)c5ccccc45)ncnc32)c1`, the IC50 in assay [1] is above 50 µM; in [3], 50 µM; in [4], 26 µM; in assay [5] it was 6 µM. The EC50 in the assay on Trypanosoma cruzi came out at 12 µM; in the assay on NIH3T3, 50 µM; with Trypanosoma brucei [6], 10 µM.

As for `O=C(N[C@@H]1[C@H](O)[C@@H](CO)O[C@H]1n1cnc2c(NCc3cccc4ccccc34)ncnc21)c1cc(O)cc(O)c1`, the IC50 is above 50 µM in assay [1], 14 µM in assay [3], 26 µM in [4] and 5 µM in assay [5]. Besides, the EC50 in the assay on Trypanosoma cruzi was above 50 µM; in the assay on NIH3T3, above 50 µM; in the assay with Trypanosoma brucei [6], 50 µM.

Regarding `COc1cccc(C(=O)N[C@@H]2[C@H](O)[C@@H](CO)O[C@H]2n2cnc3c(NCc4cccc5ccccc45)ncnc32)c1`, the IC50 is above 50 µM in [1], 12 µM in assay [3], 25 µM in assay [4] and 6 µM in assay [5]. Further, the results for the EC50 in the assay with Trypanosoma cruzi, in the assay on NIH3T3 and with Trypanosoma brucei [6] were 10 µM, 40 µM and 18 µM, respectively.

`COc1cc(OC)cc(C(=O)N[C@@H]2[C@H](O)[C@@H](CO)O[C@H]2n2cnc3c(NCc4cccc5ccccc45)ncnc32)c1`: the IC50 in [1] was above 50 µM; in assay [3], 7 µM; in assay [4], 7 µM; in assay [5], 2 µM. For the same molecule, the EC50 with Trypanosoma cruzi came to 8 µM; with NIH3T3 it was 40 µM; in the assay on Trypanosoma brucei [6], 17 µM.

As to `COc1cccc(C(=O)N[C@@H]2[C@H](O)[C@@H](CO)O[C@H]2n2cnc3c(NCc4cccc5ccccc45)ncnc32)c1O`, in assay [2], the concentration for half-maximal inhibition (IC50) result is “Not Active”.

As for `CC(=O)Oc1ccccc1C(=O)N[C@@H]1[C@H](O)[C@@H](CO)O[C@H]1n1cnc2c(NCc3cccc4ccccc34)ncnc21`, the IC50 result in assay [2] is “Not Active”.

As for `COc1cccc(C(=O)N[C@@H]2[C@H](O)[C@@H](CO)O[C@H]2n2cnc3c(NCc4cc(OC)cc5ccccc45)ncnc32)c1`, the half-maximal inhibitory concentration (IC50) in [1] was above 50 µM; in [3], 12 µM; in [4], 12 µM; in assay [5] it was 3 µM. Further, the EC50 in the assay on Trypanosoma cruzi was 20 µM; in the assay with NIH3T3 it was above 50 µM; in the assay with Trypanosoma brucei [6], 31 µM.

In the case of `O=C(N[C@@H]1[C@H](O)[C@@H](CO)O[C@H]1n1cnc2c(NCc3cccc4ccccc34)ncnc21)c1cc(Cl)cc(Cl)c1`, the IC50 in [1] is above 50 µM; in assay [3], 75 µM; in assay [4], 100 µM; in assay [5] it was 12 µM. In addition, the EC50 with Trypanosoma cruzi was 7 µM; in the assay with NIH3T3 it was 35 µM; with Trypanosoma brucei [6] it was 5 µM.

Take `N=C(N)c1ccc(OCCCCCOc2ccc(C(=N)N)cc2)cc1` [PENTAMIDINE]: the half-inhibitory concentration (IC50) in assay [1] is above 50 µM. In addition, the EC50 with Trypanosoma brucei [7] was found to be 0.006 µM.

For `O=C(N[C@@H]1[C@H](O)[C@@H](CO)O[C@H]1n1cnc2c(NCc3cc(O)cc4ccccc34)ncnc21)c1cc(Cl)cc(Cl)c1`, the IC50 in assay [1] is above 50 µM; in assay [3] it was 40 µM; in assay [4], 55 µM; in [5], 25 µM. The EC50 in the assay with Trypanosoma cruzi amounted to 41 µM; in the assay on NIH3T3, 43 µM; in the assay with Trypanosoma brucei [6] it was 12 µM.

As to `COc1cccc(C(=O)N[C@@H]2[C@H](O)[C@@H](CO)O[C@H]2n2cnc3c(NCc4c(OC)ccc5ccccc45)ncnc32)c1`, in assay [2], the IC50 entry is reported as “Not Active”.

Turning to `O=C(NC[C@H]1OC(n2cnc3c(NCc4cccc5ccccc45)ncnc32)[C@H](O)[C@@H]1O)C(c1ccccc1)c1ccccc1` (some centres not stated), the IC50 entry in [2] is “Not Active”.

The record behind these values is ChEMBL document CHEMBL1134510, “Adenosine analogues as selective inhibitors of glyceraldehyde-3-phosphate dehydrogenase of Trypanosomatidae via structure-based drug design” (J Med Chem, 2001).
